This is an account of results in ChEMBL document CHEMBL1155909, “Discovery and stereoselective synthesis of the novel isochroman neurokinin-1 receptor antagonist 'CJ-17,493'” (Bioorg Med Chem, 2008).

The structures appear in SMILES notation.

The target in series [1] is Substance-P receptor (Homo sapiens, UniProt P25103). Description: Displacement of [3H]SP from NK1 receptor in human IM9 cells. (In a radioligand displacement assay an active substance lowers the binding of a labelled ligand.)
Series [2] addresses CYP2D6 (Homo sapiens, UniProt P10635). The experiment in a line: (§1) Inhibition of human CYP2D6 at 5 uM. In kind it is ADME.
Series [3] relates to Gerbillinae. The experiment in a line: Inhibition of [Sar9, Met(O2)11]SP-induced foot tapping in gerbil at 1 mg/kg, sc relative to CP-122721. The settings on record: for inhibition in vivo at 1 mg/kg / % inhibition at 1 mg/kg: Gerbillinae, sc; for inhibition in vivo at 1 mg/kg / inhibition (INH): route subcutaneous, dose 1 mg/kg.
For series [4], the system named is Gerbillinae. Description: Inhibition of [Sar9, Met(O2)11]SP-induced foot tapping in gerbil at 0.1 mg/kg, sc relative to CP-122721.
The target in series [5] is T1, Cytochrome P450 2D6 (Homo sapiens, UniProt P10635). The series is described as §1. Type of series: ADME. The settings on record: 5 µM.
The test system of series [6] is Liver microsomes. Description: Metabolic stability in human liver microsome assessed as ratio of half life between CYP2D6-deficient microsome and CYP2D6-deficient microsome with addition of exogenous CYP2D6. Type of series: ADME. The gist of the method:
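Half-lives were measured in CYP2D6-deficient human liver microsomes with and without added exogenous CYP2D6. The value is the ratio of the half-life without CYP2D6 to the half-life with it.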
(In general: Microsomes from liver hold many membrane-bound enzymes, among them those of drug oxidation.)

Series [7] concerns Gerbillinae. Description: Inhibition of [Sar9, Met(O2)11]SP-induced foot tapping in sc dosed gerbil.
In series [8] the test system is Mustela putorius furo. The experiment in a line: Antiemetic activity against cisplatin-induced emesis in sc dosed ferrets. Type of series: functional, organism-based. The gist of the method: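 Ferrets were given the test compound sc 30 min before cisplatin (10 mg/kg, ip). Retching and vomiting/gagging episodes were counted against vehicle control. Groups were n = 4–5, data are mean ± SEM, and Student's t-test was used. Results are given as ED90 (mg/kg, sc) or as % inhibition at the stated dose.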

The target in series [9] is T1, Cytochrome P450 2D6. Description: Binding affinity to human CYP2D6 using bufuralol as substrate. Type of series: ADME.
[10] abbreviates: dose 0.1 mg/kg, route subcutaneous.
The mark [11] stands for this setting: Mustela putorius, sc, read-out: ED90.

Chain of CYP2D6 (P10635 whole entry): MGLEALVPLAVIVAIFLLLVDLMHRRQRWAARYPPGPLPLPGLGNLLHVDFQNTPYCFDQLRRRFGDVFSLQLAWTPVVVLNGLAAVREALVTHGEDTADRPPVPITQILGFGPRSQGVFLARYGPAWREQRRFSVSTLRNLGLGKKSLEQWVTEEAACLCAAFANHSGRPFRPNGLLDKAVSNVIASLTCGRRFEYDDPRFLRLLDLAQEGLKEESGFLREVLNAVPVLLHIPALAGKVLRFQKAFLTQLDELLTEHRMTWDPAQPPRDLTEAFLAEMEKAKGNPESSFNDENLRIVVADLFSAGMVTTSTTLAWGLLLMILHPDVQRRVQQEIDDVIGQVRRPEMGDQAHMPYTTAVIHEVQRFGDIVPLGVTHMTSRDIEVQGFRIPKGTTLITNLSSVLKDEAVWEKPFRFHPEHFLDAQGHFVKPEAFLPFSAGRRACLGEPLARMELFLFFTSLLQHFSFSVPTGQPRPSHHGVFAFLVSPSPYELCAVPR
T1 sequence (P10635 whole entry): as above
Chain of Substance-P receptor (P25103 whole entry): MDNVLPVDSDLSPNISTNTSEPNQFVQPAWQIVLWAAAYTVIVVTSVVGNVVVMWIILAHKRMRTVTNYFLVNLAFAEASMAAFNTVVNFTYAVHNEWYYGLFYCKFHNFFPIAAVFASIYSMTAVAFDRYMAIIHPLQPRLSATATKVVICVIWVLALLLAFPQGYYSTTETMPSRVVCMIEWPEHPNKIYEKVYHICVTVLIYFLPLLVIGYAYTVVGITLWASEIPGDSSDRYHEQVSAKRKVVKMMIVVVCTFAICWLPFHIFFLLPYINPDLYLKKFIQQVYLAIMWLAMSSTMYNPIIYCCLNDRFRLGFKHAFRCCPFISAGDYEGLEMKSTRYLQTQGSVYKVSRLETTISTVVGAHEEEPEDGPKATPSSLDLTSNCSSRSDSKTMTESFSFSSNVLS

As to `COc1cc2c(cc1CN[C@H]1CCCN[C@H]1c1ccccc1)C(C(F)(F)F)CCC2` (mixture of isomers; 18), the concentration for half-maximal inhibition (IC50) (commonly the concentration that gives 50% inhibition) in series [1] is under 0.1 nM. Further, testing at 5 µM in series [2] gave an inhibition of 85.4%.
On to `COc1ccc(C(C)(F)C(F)(F)F)cc1CN[C@H]1CCCN[C@H]1c1ccccc1` (mixture of isomers), for which testing at 1 mg/kg in series [3] gave an inhibition in vivo of 57%. The IC50 in [1] is under 0.1 nM. Moreover, in [4] (Gerbillinae, sc, dose 0.1 mg/kg, route subcutaneous), the inhibition in vivo (usually the relative decrease from the control value, in per cent) at 0.1 mg/kg was determined as 30%.
Consider `COc1cc2c(cc1CN[C@H]1CCCN[C@H]1c1ccccc1)[C@@](C)(C(F)(F)F)OCC2`, for which, in [1], the 50% inhibitory concentration (IC50) was 0.34 nM.
Regarding `COc1cc2c(cc1CN[C@H]1CCCN[C@H]1c1ccccc1)C(C)(C(F)(F)F)OC2` (mixture of isomers; 14), the “inhibition (INH)” value in series [3] is 69%; in series [5], 41.8%; in [4] (setting [10]), 15%. Also, the IC50 in series [1] was under 0.1 nM.
For the compound `COc1cc2c(cc1CN[C@H]1CCCN[C@H]1c1ccccc1)C(C)(C(F)(F)F)CCC2` (mixture of isomers; 19), the Ratio in series [6] is listed as 1.58. The “inhibition (INH)” value in [3] was 85%; in series [4] (setting [10]), 21%. In addition, the IC50 in series [1] is 0.21 nM.
Consider `COc1ccc(CC(F)(F)F)cc1CN[C@H]1CCCN[C@H]1c1ccccc1`, for which the Ratio in series [6] is 4.25. Also, it took a dose of 0.03 mg/kg to reach the 50% effect level in series [7] (ED50). In series [1], the 50% inhibitory concentration (IC50) turned out to be 0.9 nM. In series [8], this compound registered an ED90 of under 0.1 mg/kg and an ED100 of 0.1 mg/kg. The inhibition (usually the change of the read-out against control, counted positive when it falls) at 5 µM in [2] is 95.6%. The affinity in [9], expressed as Ki, was 70 nM.
On to `COc1ccc(C(C)C)cc1CN[C@H]1C2CCN(CC2)[C@H]1C(c1ccccc1)c1ccccc1` [EZLOPITANT], for which the Ratio in series [6] is 1.8. The ED90 in series [8] (setting [11]) was determined as 2.1 mg/kg. Further, in series [2], the inhibition at 5 µM stood at 64.1%. Further, in series [9], affinity was put at a Ki of 420 nM.
For `COc1ccc(C(C(F)(F)F)C(F)(F)F)cc1CN[C@H]1CCCN[C@H]1c1ccccc1`, in [6], the Ratio worked out at 2. The 50% effective dose (ED50) (as a rule, the dose that gives a 50% effect, or the effect in half of the subjects) in series [7] worked out at 0.33 mg/kg. Also, the half-inhibitory concentration (IC50) in series [1] is under 0.1 nM. The same compound showed an ED100 in series [8] of 0.9 mg/kg. For the same compound, the ED90 in series [8] (setting [11]) is 0.48 mg/kg. Further, the inhibition at 5 µM in series [2] worked out at 43.1%. In addition, in [9], the Ki (usually the dissociation constant of the complex between target and ligand, obtained from inhibition or displacement) was 2100 nM.
`COc1cc2c(cc1CN[C@H]1CCCN[C@H]1c1ccccc1)C(C)(C(F)(F)F)CC2` (mixture of isomers): in [3], the % inhibition (in general, the change of the read-out against control, counted positive when it falls) at 1 mg/kg is 80%. In addition, the half-inhibitory concentration (IC50) in series [1] was under 0.1 nM. The compound also gave a % inhibition at 0.1 mg/kg in series [4] (Gerbillinae, sc) of 68%.
As for `COc1cc2c(cc1CN[C@H]1CCCN[C@H]1c1ccccc1)C(C(F)(F)F)CC2` (mixture of isomers; 11), the Ratio in [6] is 10.6. This compound came in with a % inhibition at 1 mg/kg in series [3] of 88%. This compound came in with an IC50 in [1] of 0.4 nM. This compound gave an inhibition at 5 µM in series [2] of 75.9%. In addition, in [4] (Gerbillinae, sc), the % inhibition at 0.1 mg/kg is 79%. The compound also registered an inhibitory constant (Ki) in series [9] of 520 nM.
Take `COc1ccc(C(C)C(F)(F)F)cc1CN[C@H]1CCCN[C@H]1c1ccccc1` (mixture of isomers): the Ratio in [6] stood at 2.2. This compound returned a 50% effective dose (ED50) in series [7] of 0.82 mg/kg. The IC50 in [1] was determined as 0.4 nM. Moreover, in [8], the ED90 was 0.3 mg/kg and the ED100 result is reported as “>=1 mg kg-1”. Besides, the inhibition at 5 µM in series [2] came to 65.9%. In [9], this compound returned a Ki of 840 nM.
`COc1ccc(C(OC)C(F)(F)F)cc1CN[C@H]1CCCN[C@H]1c1ccccc1` (mixture of isomers) yielded an inhibition in vivo at 1 mg/kg in series [3] of 67%. The compound further showed an IC50 in series [1] of under 0.1 nM. Moreover, the inhibition at 5 µM in [2] turned out to be 92.9%.
As for `COc1ccc(OC(F)(F)F)cc1CN[C@H]1CCCN[C@H]1c1ccccc1`, the ED50 in [7] came to 0.28 mg/kg. For the same compound, the ED100 entry in series [8] is reported as “>=0.3 mg kg-1”. For the same compound, in series [8] (setting [11]), the ED90 was 0.09 mg/kg.
On to `COc1ccc(C(C)(C)C(F)(F)F)cc1CN[C@H]1CCCN[C@H]1c1ccccc1`, for which the Ratio in series [6] is recorded as 1.16. The ED50 in series [7] stood at 0.12 mg/kg. For the same compound, the IC50 in series [1] is 0.2 nM. Besides, the ED100 in series [8] stood at 1 mg/kg. Also, in series [8] (setting [11]), the ED90 was 0.21 mg/kg. At 5 µM the inhibition in series [2] was 54.8%. Further, the affinity in series [9] corresponds to a Ki of 1340 nM.
